From ChEMBL document CHEMBL5096173, “Anti-SARS-CoV-2 Activity of Andrographis paniculata Extract and Its Major Component Andrographolide in Human Lung Epithelial Cells and Cytotoxicity Evaluation in Major Organ Cell Representatives” (J Nat Prod, 2021)

How the values were obtained:
SARS-CoV-2 [1] = experiment: Antiviral activity against SARS CoV-2 (01/human/Jan2020/Thailand) infected in human Calu-3 cells for 2 hrs assessed as inhibition of viral replication measured after 48 hrs post infection by IFA assay; format: functional, organism-based; settings: for IC50: Severe acute respiratory syndrome coronavirus 2, (01/human/Jan2020/Thailand)
SARS-CoV-2 [2] = experiment: Antiviral activity against SARS CoV-2 (01/human/Jan2020/Thailand) infected in African green monkey Vero E6 cells for 2 hrs assessed as inhibition of viral replication measured after 48 hrs post infection by IFA assay; format: functional, organism-based; settings: Severe acute respiratory syndrome coronavirus 2, (01/human/Jan2020/Thailand), Vero C1008
SARS-CoV-2 [3] = experiment: Antiviral activity against SARS CoV-2 (01/human/Jan2020/Thailand) infected in African green monkey Vero E6 cells assessed as inhibition of viral replication pre-infected with cells for 2 hrs followed by compound addition and measured after 48 hrs post infection by plague assay; format: functional, organism-based; settings: Severe acute respiratory syndrome coronavirus 2, (01/human/Jan2020/Thailand), Vero C1008
SARS-CoV-2 [4] = experiment: Antiviral activity against SARS CoV-2 (01/human/Jan2020/Thailand) infected in human Calu-3 cells for 2 hrs assessed as inhibition of viral replication measured after 48 hrs post infection by plague assay; format: functional, organism-based; settings: Severe acute respiratory syndrome coronavirus 2, (01/human/Jan2020/Thailand)
[5] = Cytotoxicity against human imHC cells assessed as reduction in cell viability incubated for 48 hrs by MTT assay; format: toxicity, cell-based
How it was run: (§1)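 Cells plated at 5×10^4/well and exposed 48 h to 0–100 µM (or extract 0–100 µg/mL). MTT added at 0.5 mg/mL final for 4 h at 37 °C, formazan dissolved in DMSO, absorbance read at 570 nm. Data normalised to solvent control and CC50 fitted.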

SH-SY5Y = experiment: Cytotoxicity against human SH-SY5Y cells assessed as reduction in cell viability incubated for 48 hrs by MTT assay; format: functional; how it was run: as §1
SARS-CoV-2 [6] = experiment: Antiviral activity against SARS CoV-2 (01/human/Jan2020/Thailand) infected in human Calu-3 cells for 2 hrs assessed as reduction in extracellular viral RNA measured after 48 hrs post infection by qRT-PCR analysis; format: functional, organism-based; settings: Severe acute respiratory syndrome coronavirus 2, dose 0.1-100 µg/ml, DDE = dose-dependent effect
[7] = Selectivity index, ratio of CC50 for human SH-SY5Y to IC50 for SARS CoV-2 (01/human/Jan2020/Thailand) infected in African green monkey Vero E6 cells; format: toxicity; settings: read-out: Ratio CC50/IC50
[8] = Selectivity index, ratio of CC50 for human Calu-3 to IC50 for SARS CoV-2 (01/human/Jan2020/Thailand) infected in African green monkey Vero E6 cells; format: toxicity; settings: Calu-3 cells, read-out: Ratio CC50/IC50
SARS-CoV-2 [9] = experiment: Antiviral activity against SARS CoV-2 (01/human/Jan2020/Thailand) infected in African green monkey Vero E6 cells for assessed as inhibition of viral replication preincubated for 1 hr followed by viral adsorption for 2 hrs and measured after 48 hrs by hoechst staining based analysis; format: functional, organism-based; settings: Severe acute respiratory syndrome coronavirus 2, (01/human/Jan2020/Thailand), Vero C1008
Calu-3 = experiment: Cytotoxicity against human Calu-3 cells assessed as reduction in cell viability incubated for 48 hrs by MTT assay; format: functional; how it was run: as §1
[10] = Selectivity index, ratio of CC50 for human HK-2 to IC50 for SARS CoV-2 (01/human/Jan2020/Thailand) infected in African green monkey Vero E6 cells; format: toxicity; settings: HK-2 cells, read-out: Ratio CC50/IC50
[11] = biological target: Replicase polyprotein 1ab (Severe acute respiratory syndrome coronavirus 2, UniProt P0DTD1); experiment: Inhibition of C-terminal His 6 tagged SARS CoV-2 main protease transfected in Escherichia coli BL21 (DE3); design: species or system Severe acute respiratory syndrome-related coronavirus
HK-2 = experiment: Cytotoxicity against human HK-2 cells assessed as reduction in cell viability incubated for 48 hrs by MTT assay; format: toxicity, cell-based; settings: hk-2, 48 h; how it was run: as §1
[12] = Selectivity index, ratio of CC50 for human imHC to IC50 for SARS CoV-2 (01/human/Jan2020/Thailand) infected in African green monkey Vero E6 cells; format: toxicity; settings: read-out: Ratio CC50/IC50
[13] = Selectivity index, ratio of CC50 for human Caco-2 to IC50 for SARS CoV-2 (01/human/Jan2020/Thailand) infected in African green monkey Vero E6 cells; format: toxicity; settings: Caco-2 cells, read-out: Ratio CC50/IC50
Caco-2 = experiment: Cytotoxicity against human Caco-2 cells assessed as reduction in cell viability incubated for 48 hrs by MTT assay; format: functional; how it was run: as §1
HepG2 = experiment: Cytotoxicity against human HepG2 cells assessed as reduction in cell viability incubated for 48 hrs by MTT assay; format: functional; how it was run: as §1
[14] = Selectivity index, ratio of CC50 for human HepG2 to IC50 for SARS CoV-2 (01/human/Jan2020/Thailand) infected in African green monkey Vero E6 cells; format: toxicity; settings: read-out: Ratio CC50/IC50

## CCN(CCO)CCCC(C)Nc1ccnc2cc(Cl)ccc12 (stereo unspecified) [HYDROXYCHLOROQUINE]
SARS-CoV-2 [1]
  IC50: > 50000 nM

## CCC(CC)COC(=O)[C@H](C)N[P@](=O)(OC[C@H]1O[C@@](C#N)(c2ccc3c(N)ncnn23)[C@H](O)[C@@H]1O)Oc1ccccc1 [REMDESIVIR]
SARS-CoV-2 [2]
  IC50: 2710 nM
SARS-CoV-2 [1]
  IC50: 43 nM
SARS-CoV-2 [3]
  IC50: 2650 nM
SARS-CoV-2 [4]
  IC50: 86 nM

## O=C(Nc1ccc([N+](=O)[O-])cc1Cl)c1cc(Cl)ccc1O [NICLOSAMIDE]
SARS-CoV-2 [1]
  IC50: 900 nM

## C=C1CC[C@@H]2[C@](C)(CO)[C@H](O)CC[C@@]2(C)[C@@H]1C/C=C1/C(=O)OC[C@H]1O [ANDROGRAPHOLIDE]
[5]
  Activity: 44.55 µM
SARS-CoV-2 [2]
  IC50: 6580 nM
SH-SY5Y
  Activity: 13.19 µM
SARS-CoV-2 [6]
  Activity: Dde
[7]
  selectivity ratio: 388
[8]
  selectivity ratio: 1710
SARS-CoV-2 [9]
  IC50: 19000 nM
Calu-3
  Activity: 58.03 µM
[10]
  selectivity ratio: 1000
[11]
  IC50: 15000 nM
HK-2
  Activity: 34.11 µM
[12]
  selectivity ratio: 1310
[13]
  selectivity ratio: 1540
SARS-CoV-2 [1]
  IC50: 1680 nM
SARS-CoV-2 [1]; Severe acute respiratory syndrome coronavirus 2, dose 0.1-100 µg/ml, DDE = dose-dependent effect
  Activity: Dde
Caco-2
  Activity: 52.3 µM
HepG2
  Activity: 81.52 µM
SARS-CoV-2 [3]
  IC50: 280 nM
SARS-CoV-2 [4]
  IC50: 34 nM
[14]
  selectivity ratio: 2400
